{"source": "ChEMBL document CHEMBL2380254", "about": "“Optimization of tocotrienols as antiproliferative and antimigratory leads” (Eur J Med Chem, 2013)", "type_in_all_cases": "functional", "key": {"K562": {"tested_on": "K562", "assay": "Growth inhibition of human K562 cells assessed as cell growth at 10 uM after 48 hrs by sulforhodamine B assay", "conditions": "K562, 48 h, read-out: Activity", "outline": "(§1)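 NCI-60 single-dose screen at 10 µM: cells in RPMI 1640 with 5% FBS, preincubated 24 h, then exposed 48 h at 37 °C. TCA fixation (16% final for suspension cells), SRB staining, absorbance 515 nm. Percent growth relative to time-zero and untreated control plates; negative values indicate cell kill.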"}, "OVCAR-4": {"tested_on": "OVCAR-4", "assay": "Growth inhibition of human OVCAR4 cells assessed as cell growth at 10 uM after 48 hrs by sulforhodamine B assay", "conditions": "OVCAR-4, 48 h, read-out: Activity", "outline": "(§2)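 Single-dose NCI-60 screen: adherent cells in RPMI 1640 with 5% FBS were exposed to 10 µM for 48 h at 37 °C after a 24 h preincubation. They were fixed in situ with cold TCA (10% final), stained with 0.4% SRB in 1% acetic acid, solubilized in 10 mM Tris base, and read at 515 nm. Percent growth was taken relative to time-zero and control plates.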"}, "NCI-H460": {"tested_on": "NCI-H460", "assay": "Growth inhibition of human NCI-H460 cells after 48 hrs by sulforhodamine B assay", "conditions": "NCI-H460, 48 h", "outline": "(§3)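 NCI-60 panel cells grown in RPMI 1640 with 5% FBS and 2 mM L-glutamine, seeded at 5000–40,000 cells/well and preincubated 24 h. Five 10-fold dilutions (0.001–100 µM) from DMSO stocks were added for 48 h at 37 °C. Adherent cells were fixed with cold TCA (10% final) for 60 min at 4 °C, stained with 0.4% SRB, and read at 515 nm. GI50 was set where 100×(T−T0)/(C−T0)=50.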"}, "SK-MEL-5": {"tested_on": "SK-MEL-5", "assay": "Growth inhibition of human SK-MEL-5 cells assessed as cell growth at 10 uM after 48 hrs by sulforhodamine B assay", "conditions": "SK-MEL-5, 48 h, read-out: Activity", "outline": "as §2"}, "ACHN [1]": {"tested_on": "ACHN", "assay": "Growth inhibition of human ACHN cells after 48 hrs by sulforhodamine B assay", "outline": "(§4)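 NCI-60 screen: cells in RPMI 1640 with 5% FBS and 2 mM glutamine, 5000–40,000 cells/well, preincubated 24 h. Five concentrations (10-fold dilutions; 100 to 0.001 µM) applied for 48 h at 37 °C. TCA fixation, SRB stain, absorbance at 515 nm. Time-zero plates included; GI50 where 100×(T−T0)/(C−T0)=50.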"}, "MDA-MB-435": {"tested_on": "MDA-MB-435", "assay": "Growth inhibition of human MDA-MB-435 cells assessed as cell growth at 10 uM after 48 hrs by sulforhodamine B assay", "conditions": "MDA-MB-435, 48 h, read-out: Activity", "outline": "as §2"}, "ACHN [2]": {"tested_on": "ACHN", "assay": "Growth inhibition of human ACHN cells assessed as cell growth at 10 uM after 48 hrs by sulforhodamine B assay", "conditions": "read-out: Activity", "outline": "as §1"}, "HOP-92": {"tested_on": "HOP-92", "assay": "Growth inhibition of human HOP92 cells after 48 hrs by sulforhodamine B assay", "conditions": "HOP-92, 48 h", "outline": "as §4"}, "SK-OV-3": {"tested_on": "SK-OV-3", "assay": "Growth inhibition of human SKOV3 cells after 48 hrs by sulforhodamine B assay", "conditions": "SK-OV-3, 48 h", "outline": "(§5)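 NCI-60 five-dose screen. Cells were grown in RPMI 1640 with 5% FBS and 2 mM L-glutamine, plated at 5000–40,000 cells/well and incubated 24 h before dosing, with T0 plates TCA-fixed. DMSO stocks were diluted to doses of […] and exposed 48 h at 37 °C, 5% CO2. Cells were fixed with cold TCA (final 10%, 60 min, 4 °C), stained with 0.4% SRB in 1% acetic acid for 10 min, solubilized in 10 mM trizma base and read at 515 nm. GI50 is where 100×(T−T0)/(C−T0)=50.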"}, "OVCAR-5": {"tested_on": "OVCAR-5", "assay": "Growth inhibition of human OVCAR5 cells after 48 hrs by sulforhodamine B assay", "conditions": "OVCAR-5, 48 h", "outline": "as §3"}, "HL-60(TB)": {"tested_on": "HL-60(TB)", "assay": "Growth inhibition of human HL-60(TB) cells assessed as cell growth at 10 uM after 48 hrs by sulforhodamine B assay", "conditions": "HL-60, 48 h, read-out: Activity", "outline": "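NCI-60 single-dose screen run at 10 µM on HL-60(TB) suspension cells in RPMI 1640 with 5% FBS and 2 mM L-glutamine. Cells were preincubated for 24 h, with a time-zero plate fixed then. Exposure lasted 48 h at 37 °C. Settled cells were fixed with TCA (16% final), stained with SRB and read at 515 nm. Percent growth is relative to control and T0.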"}, "UO-31": {"tested_on": "UO-31", "assay": "Growth inhibition of human UO31 cells assessed as cell growth at 10 uM after 48 hrs by sulforhodamine B assay", "conditions": "UO-31, 48 h, read-out: Activity", "outline": "(§6)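 Single-dose NCI-60 test at 10 µM. Cells were grown in RPMI 1640 with 5% FBS and 2 mM L-glutamine, preincubated 24 h, with T0 plates TCA-fixed. Exposure was 48 h at 37 °C, 5% CO2. Cells were fixed with cold TCA (final 10%, 4 °C, 60 min), stained with SRB and read at 515 nm. Percent growth was taken relative to T0 and untreated control; negative values denote cell kill.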"}, "CCRF-CEM": {"tested_on": "CCRF-CEM", "assay": "Growth inhibition of human CCRF-CEM cells assessed as cell growth at 10 uM after 48 hrs by sulforhodamine B assay", "conditions": "read-out: Activity", "outline": "as §1"}, "BT-549": {"tested_on": "BT-549", "assay": "Growth inhibition of human BT549 cells assessed as cell growth at 10 uM after 48 hrs by sulforhodamine B assay", "conditions": "BT-549, 48 h, read-out: Activity", "outline": "as §1"}, "OVCAR-3 [3]": {"tested_on": "OVCAR-3", "assay": "Growth inhibition of human OVCAR3 cells assessed as cell growth at 10 uM after 48 hrs by sulforhodamine B assay", "conditions": "OVCAR-3, 48 h, read-out: Activity", "outline": "as §2"}, "A498": {"tested_on": "A498", "assay": "Growth inhibition of human A498 cells assessed as cell growth at 10 uM after 48 hrs by sulforhodamine B assay", "conditions": "A498, 48 h, read-out: Activity", "outline": "as §1"}, "U-251 [4]": {"tested_on": "U-251", "assay": "Growth inhibition of human U251 cells after 48 hrs by sulforhodamine B assay", "conditions": "U-251, 48 h", "outline": "as §5"}, "U-251 [5]": {"tested_on": "U-251", "assay": "Growth inhibition of human U251 cells assessed as cell growth at 10 uM after 48 hrs by sulforhodamine B assay", "conditions": "U-251, 48 h, read-out: Activity", "outline": "as §6"}, "OVCAR-3 [6]": {"tested_on": "OVCAR-3", "assay": "Growth inhibition of human OVCAR3 cells after 48 hrs by sulforhodamine B assay", "conditions": "OVCAR-3, 48 h", "outline": "as §3"}, "IGROV-1": {"tested_on": "IGROV-1", "assay": "Growth inhibition of human IGROV1 cells after 48 hrs by sulforhodamine B assay", "conditions": "IGROV-1, 48 h", "outline": "as §4"}, "[7]": {"assay": "Growth inhibition of human Hs 578T cells assessed as cell growth at 10 uM after 48 hrs by sulforhodamine B assay", "conditions": "read-out: Activity", "outline": "as §1"}, "[8]": {"assay": "Growth inhibition of human EKVX cells after 48 hrs by sulforhodamine B assay", "outline": "as §4"}, "TK-10": {"tested_on": "TK-10", "assay": "Growth inhibition of human TK10 cells assessed as cell growth at 10 uM after 48 hrs by sulforhodamine B assay", "conditions": "TK-10, 48 h, read-out: Activity", "outline": "as §6"}, "COLO 205": {"tested_on": "COLO 205", "assay": "Growth inhibition of human COLO205 cells after 48 hrs by sulforhodamine B assay", "conditions": "COLO 205, 48 h", "outline": "as §4"}, "SF-295": {"tested_on": "SF-295", "assay": "Growth inhibition of human SF295 cells after 48 hrs by sulforhodamine B assay", "conditions": "SF-295, 48 h", "outline": "as §3"}}}
{"smiles": "CC(C)=CCC/C(C)=C/CC/C(C)=C/CC[C@]1(C)CCc2c3c(cc(C)c2O1)OCN(CCCCCO)C3", "values": [{"measurement": "growth at 10 µM", "setting": "K562", "value": -35, "unit": "%"}, {"measurement": "growth at 10 µM", "setting": "OVCAR-4", "value": 43.3, "unit": "%"}, {"measurement": "GI50", "setting": "NCI-H460", "value": 5.18, "unit": "µM"}, {"measurement": "growth at 10 µM", "setting": "SK-MEL-5", "value": 83.9, "unit": "%"}, {"measurement": "GI50", "setting": "ACHN [1]", "value": 5.74, "unit": "µM"}, {"measurement": "growth at 10 µM", "setting": "MDA-MB-435", "value": 44.7, "unit": "%"}, {"measurement": "growth at 10 µM", "setting": "ACHN [2]", "value": 81.6, "unit": "%"}, {"measurement": "GI50", "setting": "HOP-92", "value": 5.42, "unit": "µM"}, {"measurement": "GI50", "setting": "SK-OV-3", "value": 6.85, "unit": "µM"}, {"measurement": "GI50", "setting": "OVCAR-5", "value": 5.93, "unit": "µM"}, {"measurement": "growth at 10 µM", "setting": "HL-60(TB)", "value": 58.3, "unit": "%"}, {"measurement": "growth at 10 µM", "setting": "UO-31", "value": 50.4, "unit": "%"}, {"measurement": "growth at 10 µM", "setting": "CCRF-CEM", "value": 38.4, "unit": "%"}, {"measurement": "growth at 10 µM", "setting": "BT-549", "value": 110, "unit": "%"}, {"measurement": "growth at 10 µM", "setting": "OVCAR-3 [3]", "value": 54.6, "unit": "%"}, {"measurement": "growth at 10 µM", "setting": "A498", "value": 89.7, "unit": "%"}, {"measurement": "GI50", "setting": "U-251 [4]", "value": 5.71, "unit": "µM"}, {"measurement": "growth at 10 µM", "setting": "U-251 [5]", "value": -19.9, "unit": "%"}, {"measurement": "GI50", "setting": "OVCAR-3 [6]", "value": 6.71, "unit": "µM"}, {"measurement": "GI50", "setting": "IGROV-1", "value": 6.18, "unit": "µM"}, {"measurement": "growth at 10 µM", "setting": "[7]", "value": 36.6, "unit": "%"}, {"measurement": "GI50", "setting": "[8]", "value": 6.08, "unit": "µM"}, {"measurement": "growth at 10 µM", "setting": "TK-10", "value": 76.3, "unit": "%"}, {"measurement": "GI50", "setting": "COLO 205", "value": 3.39, "unit": "µM"}, {"measurement": "GI50", "setting": "SF-295", "value": 6.12, "unit": "µM"}]}
